The list is not random: actives were taken first. Their share in the collection is about 1.9%.
TDP2 absorb: TDP2 (human) inhibition, absorbance primary screen | O95551 | recombinant TDP2, T5PNP hydrolysis, p-nitrophenol absorbance 415 nm | inhibition, % at 12.8 µM | actives 0.34% (n = 370,000);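 active = inhibition above the mean of all tested compounds plus 3 SD, set per campaign, cut at about 25% in these data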;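 note: 0% = DMSO with enzyme and 100% = buffer with substrate but no TDP2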
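Test system: Human TDP2 enzyme | Reagent: 5 mM T5PNP | Compound dosing: 12.8 µM single point, 1% DMSO | Incubation: Enzyme reaction with compound for 2 h at 37 °C | Technique: p-Nitrophenol epi absorbance | Read-out: % inhibition relative to enzyme-containing and enzyme-free wells | Benchmarks: High control without enzyme, low control DMSO plus TDP2 | Replicates: Singlicate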
LEDGF integ inh: blocks HIV-1 LEDGF/p75-dependent DNA integration; TR-FRET IN-LEDGF/p75 DNA integration, Eu/Cy5; inhibition, % at 3.7 µM; actives 0.64% (n = 370,000); AID 743269;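 active = inhibition above the screen-wide mean plus 3 SD, cut at about 13% in these data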;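 note: signal is the Cy5 over europium emission ratio at 671 and 618 nm; 0% = plate median of compound wells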
Casp6 inh: inhibitors of human caspase-6; P55212; purified caspase-6, Z-VEID-R110 cleavage fluorescence; inhibition, % at 12.5 µM; actives 0.53% (n = 350,000);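 active = mean inhibition across replicates at least about 35%, with every replicate also reaching that limit, limit read from the data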;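 note: 0% = median of neutral control wells and 100% = no fluorescence left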
UHRF1 binding: UHRF1 methyl-DNA binding inhibition. UHRF1 binding to methylated oligo, TR-FRET. inhibition, % at 4.4 µM. actives 0.75% (n = 370,000); in the data active = inhibition above about 21%;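 note: UHRF1 SRA domain binding a hemimethylated CpG hairpin DNA probe; 0% = median of test compound wells and 100% = reference inhibitor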
Target sequence (Q96T88 whole entry, looked up, the tested form may be a part): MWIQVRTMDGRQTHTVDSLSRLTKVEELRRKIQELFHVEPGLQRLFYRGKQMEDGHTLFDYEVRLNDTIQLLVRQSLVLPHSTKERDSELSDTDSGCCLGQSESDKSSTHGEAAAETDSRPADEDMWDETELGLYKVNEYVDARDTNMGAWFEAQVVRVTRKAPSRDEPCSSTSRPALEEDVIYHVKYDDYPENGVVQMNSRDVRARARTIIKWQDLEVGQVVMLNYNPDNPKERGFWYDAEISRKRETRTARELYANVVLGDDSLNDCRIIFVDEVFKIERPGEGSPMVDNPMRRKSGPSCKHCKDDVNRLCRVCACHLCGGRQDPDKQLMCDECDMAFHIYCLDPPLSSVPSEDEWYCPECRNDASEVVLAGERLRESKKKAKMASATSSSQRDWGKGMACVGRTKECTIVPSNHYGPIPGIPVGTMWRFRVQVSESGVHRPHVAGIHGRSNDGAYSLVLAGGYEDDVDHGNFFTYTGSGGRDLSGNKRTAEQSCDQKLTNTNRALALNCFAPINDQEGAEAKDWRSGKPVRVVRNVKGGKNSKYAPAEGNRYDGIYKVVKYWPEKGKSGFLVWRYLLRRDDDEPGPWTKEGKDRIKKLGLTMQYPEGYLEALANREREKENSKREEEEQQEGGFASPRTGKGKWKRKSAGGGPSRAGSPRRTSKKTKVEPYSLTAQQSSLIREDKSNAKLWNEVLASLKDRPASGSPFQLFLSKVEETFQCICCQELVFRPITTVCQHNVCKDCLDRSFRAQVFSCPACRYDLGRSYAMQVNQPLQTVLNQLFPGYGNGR
NSD2 HMT inh: inhibitors of human histone methyltransferase NSD2 | O96028 | NSD2 peptide methylation, AlphaScreen, 120 min | inhibition, % at 12.5 µM | actives 0.54% (n = 310,000) | AID 743445; in the data active = inhibition above about 50%
MBD2 DNA inh: inhibitors of human MBD2 binding to methylated oligonucleotide | Q9UBB5 | TR-FRET | inhibition, % at 4.4 µM | actives 0.31% (n = 370,000) | AID 686964; in the data active = inhibition above about 13%
Active calls of the source: *; nt = no result shown.

SMILES	TDP2 absorb	LEDGF integ inh	Casp6 inh	UHRF1 binding	NSD2 HMT inh	MBD2 DNA inh
Clc1ccccc1Cc1noc(CN2CCN3CCCC3C2)n1 (stereo not drawn)	-3	2	-5	29*	-1	4
CCS(=O)(=O)c1ccc2oc(SCC(=O)NCCc3ccc(OC)cc3)nc2c1	0	-5	-6	29*	29	0
CC(C)(C)c1ccc(NC(=O)CCNC(=O)c2ccco2)cc1	-5	-3	-1	1	nt	-3
O=C1CC(C(=O)Nc2ccc(Br)cc2)C2(CCCC2)O1 (stereo not drawn)	4	2	39*	8	4	0
O=C(Cc1ccccc1)NN1C(=O)C2C(C1=O)C1C=CC2C12CC2 (stereo not drawn)	-10	6	-1	24*	-3	1
COC(=O)COc1coc(CN2CCN(c3cccc(Cl)c3)CC2)cc1=O	6	7	2	21*	3	5
Cc1cccn2c(=O)c3cc(C#N)c(=NC(=O)c4ccco4)n(Cc4ccco4)c3nc12	-9	3	67*	-3	9	-6
Cc1nc2ccccc2n1CCc1nc2c3ccccc3nc(=S)n2[nH]1	-1	-3	nt	22*	-1	-1
COc1ccc(CN(C)C[C@H]2OCc3cn(nn3)CCCC(=O)N([C@H](C)CO)C[C@H]2C)cc1	nt	nt	-1	nt	nt	nt
O=C1Cc2ccccc2C(=O)N1Cc1cccc(Cl)c1	-9	5	68*	-2	1	-2
CCN(C(=O)COC(=O)c1ccccc1NCCO)c1cccc2ccccc12	-2	-2	-2	91*	-4	4
Cc1ccc2c(c1)c1c(n2CC(O)CN2CCC(C)CC2)CCCC1 (stereo not drawn)	-4	0	46*	0	9	-7
C/C(=N\OCc1ccc(C#N)cc1)c1ccccc1	10	-4	-4	71*	-2	0
O=C(Cc1ccc(Cl)cc1Cl)NCc1cccnc1	-3	-2	1	21*	-2	1
CCCNC(=O)c1ccc(N2CCC3(CC2)CC(c2ccccc2)=NO3)c(NC(=O)c2ccccc2)c1	-5	-1	nt	-1	nt	-3
CCc1ccc(NC(=O)CN(c2ccc3c(c2)OCO3)S(=O)(=O)c2c(C)noc2C)cc1	-10	3	-1	33*	nt	1
O=c1[nH]c2cc3c(cc2cc1CN(Cc1cccs1)Cc1nnnn1Cc1ccco1)OCCO3	7	12	nt	-3	9	-2
O=C(c1cnccn1)N1CC(=O)N2[C@@H](CO)[C@H](c3ccc(C#CC4CC4)cc3)[C@@H]2C1	nt	nt	4	nt	nt	nt
Cc1cccc(S(=O)(=O)Nc2ccc(-c3ccc4nncn4n3)cc2)c1	11	-2	0	-3	0	-2
C[C@@H]1CCCCO[C@@H](CN(C)C(=O)CCC(F)(F)F)[C@@H](C)CN([C@@H](C)CO)C(=O)c2cc(N(C)C)ccc2O1	nt	nt	2	nt	nt	nt
Cc1ccc(O)c(C=Nc2cc(C)ccc2O)c1	nt	nt	nt	nt	1	nt
O=C(CSc1nc2scc(-c3ccco3)c2c(=O)n1-c1ccccc1)N1CCOCC1	-13	2	nt	-3	7	3
Cc1ccc(C(C(=O)NC2CCCCC2)N(CCC(C)C)C(=O)CNC(=O)c2ccco2)o1 (stereo not drawn)	9	4	nt	21*	-1	7
CCN1[C@@H]2c3ccc(-c4cccnc4)c(=O)n3C[C@@H]2[C@@H](CO)[C@@H]1C(=O)NC1CCCCC1	nt	nt	2	nt	nt	nt
CCCNC(=O)C[C@H]1CC[C@@H]2[C@H](COC[C@H](O)CN2Cc2ccncc2)O1	nt	nt	0	nt	nt	nt
SMILES	TDP2 absorb	LEDGF integ inh	Casp6 inh	UHRF1 binding	NSD2 HMT inh	MBD2 DNA inh
O=C1C=C(c2ccccc2Oc2ccccc2)C[C@@H](c2ccc(F)cc2)C1	-3	4	-3	22*	nt	11
COc1ccc(NCC(=O)N2CCCC2)cc1Cl	-7	53*	-3	-1	5	-3
O=C(Nc1sc2c(c1-c1nc3ccccc3s1)CCNC2)C(F)F	10	0	nt	-20	nt	4
Cn1c(SCC(=O)Nc2sccc2C#N)nnc1-c1ccccc1	-6	1	nt	2	-2	-2
Cc1ccc(NC(=O)c2cc(-c3ccc(C)c(C)c3O)n[nH]2)cc1C	8	-2	1	0	3	0
COC(=O)c1ccc2nc(-c3ccc(OC)c(OC)c3)c(Cc3ccc(OC)cc3C)n2c1	-3	-3	4	21*	nt	12
